Legend:
Conditions in all cases: stereoisomer not certain
[1] = target: T1, OR10G2 (Homo sapiens) (UniProt Q8NGC3)
T1 sequence (whole entry): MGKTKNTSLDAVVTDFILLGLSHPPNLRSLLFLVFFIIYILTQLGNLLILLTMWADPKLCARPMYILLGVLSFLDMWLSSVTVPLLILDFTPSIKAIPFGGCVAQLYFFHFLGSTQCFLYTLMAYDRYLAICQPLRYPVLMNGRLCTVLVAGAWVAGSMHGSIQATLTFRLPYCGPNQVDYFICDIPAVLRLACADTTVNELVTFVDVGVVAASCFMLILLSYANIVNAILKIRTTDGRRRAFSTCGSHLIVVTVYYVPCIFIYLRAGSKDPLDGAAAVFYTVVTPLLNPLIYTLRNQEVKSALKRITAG
How it was run: (§1)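 Each receptor–molecule pair is labelled responsive or non-responsive (inactive) according to whether the original authors judged the measured signal statistically different from baseline. The data were taken from the main text and supplementary material of published papers and checked for typos and inconsistencies. Assay methods differed by source, with transient luciferase assays in mammalian cell lines being common.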

[2] = target: T2, OR10G3 (Homo sapiens) (UniProt Q8NGC4)
T2 sequence (whole entry): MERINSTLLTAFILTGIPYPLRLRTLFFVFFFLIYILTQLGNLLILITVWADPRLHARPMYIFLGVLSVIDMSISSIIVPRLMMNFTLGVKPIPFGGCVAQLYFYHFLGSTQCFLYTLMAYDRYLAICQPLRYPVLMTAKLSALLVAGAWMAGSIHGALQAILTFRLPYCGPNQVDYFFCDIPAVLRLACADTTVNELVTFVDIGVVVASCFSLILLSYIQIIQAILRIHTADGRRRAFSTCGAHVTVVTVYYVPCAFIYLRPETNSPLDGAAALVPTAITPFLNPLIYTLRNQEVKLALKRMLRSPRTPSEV
How it was run: as §1

[3] = target: T3, OR10G4 (Homo sapiens) (UniProt Q8NGN3)
T3 sequence (whole entry): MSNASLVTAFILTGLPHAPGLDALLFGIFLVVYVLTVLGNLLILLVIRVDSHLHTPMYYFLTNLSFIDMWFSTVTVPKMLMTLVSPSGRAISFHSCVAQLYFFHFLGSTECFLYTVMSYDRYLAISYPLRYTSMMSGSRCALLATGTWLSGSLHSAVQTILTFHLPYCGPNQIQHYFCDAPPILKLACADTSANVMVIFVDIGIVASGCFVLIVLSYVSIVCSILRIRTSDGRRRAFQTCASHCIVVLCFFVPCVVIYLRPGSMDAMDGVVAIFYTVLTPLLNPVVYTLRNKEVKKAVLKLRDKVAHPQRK
How it was run: as §1

[4] = target: T4, OR10G6 (Homo sapiens) (UniProt Q8NH81)
T4 sequence (whole entry): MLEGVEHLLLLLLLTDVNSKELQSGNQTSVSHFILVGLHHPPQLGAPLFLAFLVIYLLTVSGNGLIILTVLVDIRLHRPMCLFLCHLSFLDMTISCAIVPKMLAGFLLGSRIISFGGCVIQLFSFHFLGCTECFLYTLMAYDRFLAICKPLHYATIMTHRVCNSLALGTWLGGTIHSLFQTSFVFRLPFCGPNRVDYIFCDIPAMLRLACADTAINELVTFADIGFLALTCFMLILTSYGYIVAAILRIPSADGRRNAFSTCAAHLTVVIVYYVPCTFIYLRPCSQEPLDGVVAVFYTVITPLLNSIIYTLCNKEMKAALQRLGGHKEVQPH
How it was run: as §1

[5] = target: T5, OR10G7 (Homo sapiens) (UniProt Q8NGN6)
T5 sequence (whole entry): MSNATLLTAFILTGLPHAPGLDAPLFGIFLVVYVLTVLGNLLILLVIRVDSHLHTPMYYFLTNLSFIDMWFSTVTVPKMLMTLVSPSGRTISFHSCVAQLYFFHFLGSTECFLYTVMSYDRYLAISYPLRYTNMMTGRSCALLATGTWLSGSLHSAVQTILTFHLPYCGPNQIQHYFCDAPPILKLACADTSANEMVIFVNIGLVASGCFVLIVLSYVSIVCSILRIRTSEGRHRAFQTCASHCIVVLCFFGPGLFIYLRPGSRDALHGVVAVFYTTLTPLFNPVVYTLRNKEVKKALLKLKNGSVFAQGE
How it was run: as §1

[6] = target: T6, OR10G8 (Homo sapiens) (UniProt Q8NGN5)
T6 sequence (whole entry): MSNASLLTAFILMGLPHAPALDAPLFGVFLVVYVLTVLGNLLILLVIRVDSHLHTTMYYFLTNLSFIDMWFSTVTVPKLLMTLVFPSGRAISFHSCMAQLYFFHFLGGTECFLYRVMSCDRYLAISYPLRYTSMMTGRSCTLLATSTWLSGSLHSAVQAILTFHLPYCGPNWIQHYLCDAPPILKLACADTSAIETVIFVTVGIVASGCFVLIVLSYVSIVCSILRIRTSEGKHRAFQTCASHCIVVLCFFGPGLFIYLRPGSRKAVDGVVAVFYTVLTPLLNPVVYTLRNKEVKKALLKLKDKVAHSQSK
How it was run: as §1

[7] = target: T7, OR10G9 (Homo sapiens) (UniProt Q8NGN4)
T7 sequence (whole entry): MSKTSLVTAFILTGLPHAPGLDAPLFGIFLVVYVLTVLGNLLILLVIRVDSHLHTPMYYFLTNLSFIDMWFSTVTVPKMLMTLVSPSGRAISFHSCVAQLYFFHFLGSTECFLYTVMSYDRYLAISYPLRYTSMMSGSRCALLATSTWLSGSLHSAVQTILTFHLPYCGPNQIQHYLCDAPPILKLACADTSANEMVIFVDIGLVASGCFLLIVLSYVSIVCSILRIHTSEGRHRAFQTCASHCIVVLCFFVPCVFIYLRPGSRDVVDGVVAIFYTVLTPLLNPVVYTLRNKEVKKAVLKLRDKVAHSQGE
How it was run: as §1

[8] = target: T8, OR10H1 (Homo sapiens) (UniProt Q9Y4A9)
T8 sequence (whole entry): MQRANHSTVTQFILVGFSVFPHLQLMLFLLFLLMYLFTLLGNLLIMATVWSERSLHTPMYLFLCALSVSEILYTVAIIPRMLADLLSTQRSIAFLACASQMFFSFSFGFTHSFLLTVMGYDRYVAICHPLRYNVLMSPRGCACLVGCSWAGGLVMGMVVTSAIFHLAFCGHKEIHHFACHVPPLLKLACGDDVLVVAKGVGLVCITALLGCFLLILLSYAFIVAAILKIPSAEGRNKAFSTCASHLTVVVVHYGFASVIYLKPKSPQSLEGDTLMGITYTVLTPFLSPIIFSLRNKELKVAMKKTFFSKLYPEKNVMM
How it was run: as §1

[9] = target: T9, OR10H2 (Homo sapiens) (UniProt O60403)
T9 sequence (whole entry): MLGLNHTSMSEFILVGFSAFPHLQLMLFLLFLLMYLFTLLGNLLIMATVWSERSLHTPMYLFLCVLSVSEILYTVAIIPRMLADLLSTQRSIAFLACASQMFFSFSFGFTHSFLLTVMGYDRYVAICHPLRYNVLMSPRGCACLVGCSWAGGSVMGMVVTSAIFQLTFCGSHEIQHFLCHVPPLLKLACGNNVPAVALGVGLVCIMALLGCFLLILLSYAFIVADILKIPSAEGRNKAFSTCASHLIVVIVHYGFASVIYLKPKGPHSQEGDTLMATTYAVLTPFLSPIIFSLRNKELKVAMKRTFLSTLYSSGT
How it was run: as §1

Measured: odorant receptor agonist call;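 also: active if original authors judged signal statistically different from baseline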

CC(CO)CS (centres undefined)
inactive: [1] | [2] | [3] | [4] | [5] | [6] | [7] | [8] | [9]
